STAT1 inh: STAT1 signaling inhibitors, primary screen, cell-based, HTS, luciferase reporter | NIH 3T3 STAT1-luciferase reporter, IFN-gamma, luminescence | inhibition, % at 5.5 µM | actives 0.35% (n = 200,000);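 active means inhibition above a set limit, the mean inhibition across all tested compounds plus 3 SD, cut at about 34% in these data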;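 further: 0% = IFN-gamma with DMSO and 100% = IFN-gamma with 300 µM nifuroxazide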
FLuc stim CS: FLuc activators, initial screening, artefact control for FLuc-dependent activation tests, biochemical, ATPlite luminescence; ATPlite luciferase biochemical, 10 min; 0 = ATP-free wells, 1 = DMSO control; activation factor at 10 µM; 200,000 tested, under 10 active; AID 1027, 2008;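 active means luciferase activation factor, scaled between plate controls, of at least 2 with compound at 10 µM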
Target sequence (P08659 whole entry, looked up): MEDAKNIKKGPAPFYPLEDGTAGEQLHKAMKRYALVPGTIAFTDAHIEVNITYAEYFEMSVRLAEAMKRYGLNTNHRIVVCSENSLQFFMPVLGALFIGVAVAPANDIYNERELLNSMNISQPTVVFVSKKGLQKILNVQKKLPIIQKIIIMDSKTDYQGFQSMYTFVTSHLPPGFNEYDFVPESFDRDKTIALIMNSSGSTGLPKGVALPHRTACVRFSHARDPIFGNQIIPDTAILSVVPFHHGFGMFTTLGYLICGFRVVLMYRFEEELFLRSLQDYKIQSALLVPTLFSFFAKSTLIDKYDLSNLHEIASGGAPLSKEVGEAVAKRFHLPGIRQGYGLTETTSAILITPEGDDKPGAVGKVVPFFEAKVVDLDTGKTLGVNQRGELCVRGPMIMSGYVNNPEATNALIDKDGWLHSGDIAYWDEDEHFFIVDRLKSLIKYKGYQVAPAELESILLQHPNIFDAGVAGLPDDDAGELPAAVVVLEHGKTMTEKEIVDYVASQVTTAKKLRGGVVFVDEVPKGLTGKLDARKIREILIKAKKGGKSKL
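Assay system: Luciferase/luciferin reagent mix; Medium: PBS as buffer for the ATP substrate; Dosing: test compounds dosed from 2 mM stocks in 100% DMSO; Times: 10 min, room temperature; Signal: luminescence from luciferase reaction; Read-out: luciferase activation; Controls: No-ATP low control, compound-free enzyme-plus-ATP high control.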
STAT1 activator: STAT1 signaling activators, primary screen, cell-based, HTS, luciferase reporter; actives 2.6% (n = 200,000); NIH 3T3 STAT1-luciferase reporter, IFN-gamma, luminescence; 100% = IFN-gamma alone, no compound; activation (% of control), % at 5.5 µM;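 active means activation above the screen-wide mean activation plus 3 SD, cut at about 130% in these data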;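 further: raw ratio to IFN-gamma control signal so 100% means no change and 0% no light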
STAT3 act: IL-6 driven STAT3 reporter potentiators, primary screen, U3A cells, luciferase, luminescence, MLSCN library; IL-6 STAT3-luciferase reporter; 100% = signal with IL-6 EC80 alone; activation (% of control), % at 5.6 µM; actives 0.91% (n = 190,000); AID 871, 2007;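 active means activation above the screen-wide mean of compound activation plus 3 SD, cut at about 130% in these data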;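 further: 0% = background luminescence of wells with medium and substrate only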
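Material: STAT3-luciferase reporter U3A cells; Probe or stimulus: IL-6 (33 ng/mL); Incubation: compound pre-incubation 1 h before IL-6, then 6 h stimulation at 37 °C; Technique: luminescence from STAT3-driven luciferase reporter; Evaluation: % activation versus median of IL-6-stimulated wells; Controls: IL-6-only high control.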
FLuc inhib CS: firefly luciferase enzyme inhibitors, primary screen, artefact control for luciferase-based inhibitor screens, biochemical, luminescence, ATPLite | Luciferin 4-monooxygenase (Photinus pyralis), P08659 | 10 min | inhibition, % at 10 µM | actives 1.5% (n = 200,000);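 active means inhibition above about 50% when tested at 10 µM, limit read from the data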
STAT3 inh: IL-6 driven STAT3 reporter inhibitors, primary screen, U3A cells, luciferase, luminescence, MLSCN library | IL-6 STAT3-luciferase reporter; host cell line lacks STAT1 | inhibition, % at 5.5 µM | actives 0.89% (n = 190,000);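 active means inhibition above the mean inhibition across all screened compounds plus 3 SD, cut at about 44% in these data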;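 further: 0% = DMSO only wells and 100% = 100 µM nifuroxazide control wells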
Active calls of the source: *. The list is not random: actives were taken first. Their share in the collection is about 4.9%.

CN(C[C@@H](CC1CCCCC1)N(C[C@H](Cc1ccccc1)N(CCc1ccccc1)N=O)N=O)N=O was read as STAT1 inh -1.0, FLuc stim CS 1, STAT1 activator 102.4 and FLuc inhib CS -1.3.
Screening COc1cc(NC(=S)N2CCc3ccccc3C2)cc(OC)c1 returned STAT1 inh 1.5, FLuc stim CS 1.1, STAT1 activator 98.8, STAT3 act 108.7, FLuc inhib CS -6.9 and STAT3 inh 0.0.
Brc1ccc(-c2nc(N/N=C/c3cccnc3)c3ccccc3n2)cc1 was read as STAT1 inh 3.1, FLuc stim CS 0, STAT1 activator 97.1, STAT3 act 104.8, FLuc inhib CS 95.9* and STAT3 inh -2.1.
COc1ccccc1N1C(=O)c2ccccc2NC1c1ccncc1 (stereo not given) was read as STAT1 inh 7.4, FLuc stim CS 1, STAT1 activator 93.2, STAT3 act 100.5, FLuc inhib CS -3.5 and STAT3 inh 3.7.
`CCN(CC)CCN1C(=O)C(=O)/C(=C(/O)c2c(C)[nH]c(C(=O)OC)c2C)C1c1cccnc1` (stereo not given) gave STAT1 inh 2.6, FLuc stim CS 1, STAT1 activator 97.7, STAT3 act 102.6, FLuc inhib CS 3.6 and STAT3 inh 0.8.
For COC(=O)COc1ccc(/C=N/NC(=O)c2ccc(N(Cc3ccccc3)S(C)(=O)=O)cc2)cc1 the results were STAT1 inh 2.8, FLuc stim CS 1, STAT1 activator 97.6, STAT3 act 99.8, FLuc inhib CS -1.9 and STAT3 inh -2.4.
c1ccc(-n2cnc3cc(NCc4ccccn4)ccc32)cc1 was read as STAT1 inh -33.4, FLuc stim CS 0.9, STAT1 activator 130.9*, STAT3 act 101.1, FLuc inhib CS 14.8 and STAT3 inh 2.8.
`Cc1ccc(NC(=O)c2ccc([N+](=O)[O-])cc2Cl)nc1` gave STAT1 inh -40.7, FLuc stim CS 0.6, STAT1 activator 135.9*, STAT3 act 91.3, FLuc inhib CS 41.3 and STAT3 inh 14.3.
For O=C(c1cc(-c2cccc(O)c2)on1)N1CCOCC1 the results were STAT1 inh -16.4, FLuc stim CS 0.6, STAT1 activator 112.2, STAT3 act 79.9, FLuc inhib CS 43.2 and STAT3 inh 24.0.
`Cc1ccc2oc(-c3cccc(NC(=O)C4CCCO4)c3)nc2c1` (stereo not given) gave STAT1 inh -43.2, FLuc stim CS 0.7, STAT1 activator 139.8*, STAT3 act 109.9, FLuc inhib CS 30.3 and STAT3 inh -9.1.
NS(=O)(=O)c1ccc(NC(=O)CSc2nc3ccccc3[nH]2)cc1 was read as STAT1 inh -8.8, FLuc stim CS 1, STAT1 activator 106.7, STAT3 act 94.1, FLuc inhib CS -1.8 and STAT3 inh 8.4.
CC1CCCCN1C(=O)c1cc(-c2ccc(Cl)c(Cl)c2)on1 (stereo not given) was read as STAT1 inh -36.0, FLuc stim CS 1, STAT1 activator 132.7*, STAT3 act 111.0, FLuc inhib CS -1.2 and STAT3 inh -2.6.
`Cn1c(CNc2ccc(Cl)cc2)nc2ccccc21` gave STAT1 inh -46.5, FLuc stim CS 0.6, STAT1 activator 143.0*, STAT3 act 162.5*, FLuc inhib CS 43.6 and STAT3 inh -70.6.
For COc1ccc(-c2ccc(-c3nnn(CC(=O)N4CCOCC4)n3)cc2)cc1 the results were STAT1 inh -15.5, FLuc stim CS 0.3, STAT1 activator 114.1, STAT3 act 90.9, FLuc inhib CS 74.3* and STAT3 inh 20.1.
Screening Cc1ccc(-c2cn3cccnc3n2)cc1 returned STAT1 inh -29.5, FLuc stim CS 0.3, STAT1 activator 124.7, STAT3 act 90.2, FLuc inhib CS 66.0* and STAT3 inh 17.2.
`CCOc1ccc(-n2c(SCC(=O)c3c(N)n(C)c(=O)n(C)c3=O)nnc2-c2cccnc2)cc1` gave STAT1 inh -1.2, FLuc stim CS 1.1, STAT1 activator 101.1, STAT3 act 102.6, FLuc inhib CS -7.2 and STAT3 inh -3.1.
Screening Cc1ccc(NC(=O)c2cc(-c3ccco3)on2)cc1C returned STAT1 inh -34.3, FLuc stim CS 0.8, STAT1 activator 131.5*, STAT3 act 111.3, FLuc inhib CS 15.5 and STAT3 inh -10.2.
Screening O=c1cc(-c2ccc([N+](=O)[O-])cc2)nc2cc(-c3ccc(F)cc3)[nH]n12 returned STAT1 inh 7.0, FLuc stim CS 1, STAT1 activator 93.6, STAT3 act 102.7, FLuc inhib CS -1.7 and STAT3 inh -7.8.
Screening COc1ccc(OC)c(/C=N/N(C)c2ccccc2)c1 returned STAT1 inh -40.0, FLuc stim CS 0.9, STAT1 activator 136.8*, STAT3 act 100.9, FLuc inhib CS 12.2 and STAT3 inh 6.5.
`COc1cc(/C=N/NC(=O)c2cc(-c3c(C)nn(-c4ccccc4)c3C)n[nH]2)ccc1O` gave STAT1 inh -123.2, FLuc stim CS 0.9, STAT1 activator 209.2*, STAT3 act 236.3*, FLuc inhib CS 13.0 and STAT3 inh -149.5.
Screening CC(Sc1nncs1)C(=O)Nc1ccc(Cl)cn1 (stereo not given) returned STAT1 inh -2.2, FLuc stim CS 1, STAT1 activator 102.0, STAT3 act 93.2, FLuc inhib CS -3.9 and STAT3 inh 6.7.
Screening CN(C)c1ccc(NC(=S)NC(=O)/C=C/c2ccc(Cl)cc2)cc1 returned STAT1 inh -44.4, FLuc stim CS 1, STAT1 activator 142.1*, STAT3 act 100.0, FLuc inhib CS 2.1 and STAT3 inh 9.1.
`Brc1ccccc1-c1nnc(CSc2nnc3sc4ccccc4n23)o1` gave STAT1 inh -7.5, FLuc stim CS 1, STAT1 activator 107.6, STAT3 act 105.9, FLuc inhib CS -2.4 and STAT3 inh -0.3.
CC(C)(O)c1cc(=O)sc2nc3ccccc3n12 was read as STAT1 inh -40.5, FLuc stim CS 0.5, STAT1 activator 133.8*, STAT3 act 109.2, FLuc inhib CS 47.0 and STAT3 inh -7.8.
For O=C(CN1CCOCC1)Nc1ccc([N+](=O)[O-])cc1Br the results were STAT1 inh -1.4, FLuc stim CS 1.1, STAT1 activator 101.6, STAT3 act 90.4, FLuc inhib CS -6.1 and STAT3 inh 16.7.
Screening COc1ccc(C(=O)Cc2ccc3c(c2)OCO3)c(O)c1 returned STAT1 inh -50.0, FLuc stim CS 0.8, STAT1 activator 147.1*, STAT3 act 110.5, FLuc inhib CS 18.3 and STAT3 inh -14.7.
Screening Cc1sc(NC(=O)Nc2ccccc2)c(C(N)=O)c1C returned STAT1 inh -43.7, FLuc stim CS 0.6, STAT1 activator 139.1*, STAT3 act 111.4, FLuc inhib CS 37.5 and STAT3 inh -7.9.
For COc1ccc(NC(=O)c2c(Cl)n(C)c3ccccc23)cc1 the results were STAT1 inh -20.6, FLuc stim CS 0.7, STAT1 activator 117.2, STAT3 act 144.0*, FLuc inhib CS 33.9 and STAT3 inh -36.3.

Screening results deposited in PubChem BioAssay by several laboratories.
